Data set [1] has as its system Jejunum. The data set can be described thus: Drug uptake in Wistar rat jejunum pre-perfused with 400 uM CES inhibitor BNPP assessed as rate of drug disappearance at 100 uM at pH 5.4 by in-situ single-pass perfusion method. Type of data set: ADME, tissue-based. As to conditions: in vivo, pH 5.4, 100 µM. An outline of the steps: (§1)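 Same in situ jejunal single-pass perfusion, with carboxylesterase blocked by pre-perfusing the lumen with 400 µM BNPP for 40 min. Then 100 µM drug in luminal phosphate buffer (pH 5.4 or 6.4) at 0.2 ml/min. Vascular Krebs–Henseleit (pH 7.4) at 2.5 ml/min. Luminal, vascular and tissue levels measured by HPLC. Rates are luminal disappearance and appearance in lumen or mesenteric vein. Mean ± S.D., n = 3.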

Data set [2] relates to Jejunum. Description: Drug degradation in Wistar rat jejunum lumen assessed as rate of drug disappearance at 100 uM by in-situ single-pass perfusion method. Type of data set: ADME, tissue-based. A digest of the protocol: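 Rats fasted 18–24 h, anesthetized with intraperitoneal pentobarbital. Isolated cannulated jejunal segment kept at 37°C in Krebs–Henseleit buffer with 3% BSA and 10 mM glucose. Vascular perfusion with Krebs–Henseleit (pH 7.4) at 2.5 ml/min. Lumen perfused at 0.2 ml/min with phosphate buffer (pH 5.4, 6.4 or 7.4) containing 100 µM drug plus FD-4. Luminal and vascular samples assayed by HPLC (UV 258 nm). Parameters normalized to 10 cm intestine. Mean ± S.D., n = 3–6.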

A short description of data set [3]: Drug hydrolysis in intact Wistar rat jejunal S9 fraction at 500 uM assessed per mg protein. Type of data set: ADME, Jejunum. To be noted: s9, 500 µM. A digest of the protocol:
(§2)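 Jejunal mucosal homogenate or S9 (HEPES pH 7.4/KCl) taken from intact jejunum, or after 40 min perfusion with or without 400 µM BNPP. Protein at 400 µg/ml incubated at 37°C with 500 µM drug. Added BNPP (100 or 1000 µM) pre-incubated 5 min. Temocaprilat formed measured by HPLC and given as nmol/min/mg protein and % of control. Mean ± S.D., n = 4.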

Data set [4] has as its system Jejunum. Description: Drug uptake in Wistar rat jejunum pre-perfused with 400 uM CES inhibitor BNPP assessed as rate of drug appearance at 100 uM at pH 6.4 by in-situ single-pass perfusion method. Type of data set: ADME, tissue-based. As to conditions: in vivo, pH 6.4, 100 µM. A digest of the protocol:
as §1

The nature of data set [5]: Drug hydrolysis in perfused Wistar rat jejunal S9 fraction at 500 uM assessed per mg protein. The data set is classed as ADME, Jejunum. As to conditions: s9, 500 µM. A digest of the protocol: as §2
The nature of data set [6]: Drug hydrolysis in Wistar rat duodenal S9 fraction. Type of data set: ADME, Duodenum. A digest of the protocol: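 Duodenal or jejunal mucosa from fasted rats homogenized in 50 mM HEPES (pH 7.4) with 1.15% KCl; S9 is the 9000 g supernatant. S9 pre-incubated 5 min at 37°C, then drug added at 10–500 µM final (1% DMSO). Run for 20 min, stopped with acetonitrile, temocaprilat formed measured by HPLC. Km and Vmax from Michaelis–Menten nonlinear fit. Inhibitor (1 mM BNPP) pre-incubated 5 min. Results as % of control.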

Regarding `CCOC(=O)[C@H](CCc1ccccc1)N[C@H]1CS[C@H](c2cccs2)CN(CC(=O)O)C1=O` [TEMOCAPRIL], the CL in the data set with Jejunum [1] was found to be 2.98 nmol/min; in the data set on Jejunum [4], 0.696 nmol/min. Besides, the Drug degradation in the data set with Jejunum [2] is 3.89 nmol/min; in data set [3], 4.46 nmol/min; in data set [5], 4.28 nmol/min. In addition, in data set [6], the Km was determined as 47.4 µM.

One may read the Km as the substrate concentration at which the rate is half of its maximum.

These data come from ChEMBL document CHEMBL3526140, “Prediction of human intestinal absorption of the prodrug temocapril by in situ single-pass perfusion using rat intestine with modified hydrolase activity” (Drug Metab Dispos, 2011).
